ChEMBL document CHEMBL4351006, “A new exploration towards aminothiazolquinolone oximes as potentially multi-targeting antibacterial agents: Design, synthesis and evaluation acting on microbes, DNA, HSA and topoisomerase IV” (Eur J Med Chem, 2019)
Values after ≈ are worked out from the molar mass of the structure shown.

Key:
Candida tropicalis = assay: Antifungal activity against Candida tropicalis assessed as reduction in fungal cell viability incubated for 24 hrs by two fold serial dilution method; type: functional
Method in brief: (§1)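 Broth two-fold serial dilution run to CLSI guidelines. Chloromycin, norfloxacin and fluconazole served as reference drugs.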

Enterococcus faecalis = assay: Antibacterial activity against Enterococcus faecalis assessed as reduction in bacterial cell viability incubated for 24 hrs by two fold serial dilution method; type: functional; method in brief: as §1
Pseudomonas aeruginosa [1] = assay: Antibacterial activity against Pseudomonas aeruginosa ATCC 27853 assessed as reduction in bacterial cell viability incubated for 24 hrs by two fold serial dilution method; type: functional; conditions: ATCC 27853, 24 h; method in brief: as §1
Escherichia coli [2] = assay: Antibacterial activity against Escherichia coli ATCC 25922 assessed as reduction in bacterial cell viability incubated for 24 hrs by two fold serial dilution method; type: functional; conditions: ATCC 25922, 24 h; method in brief: as §1
Escherichia coli [3] = assay: Antibacterial activity against Escherichia coli assessed as reduction in bacterial cell viability incubated for 24 hrs by two fold serial dilution method; type: functional; method in brief: as §1
Acinetobacter baumannii = assay: Antibacterial activity against Acinetobacter baumannii assessed as reduction in bacterial cell viability incubated for 24 hrs by two fold serial dilution method; type: functional; method in brief: as §1
Pseudomonas aeruginosa [4] = assay: Antibacterial activity against Pseudomonas aeruginosa assessed as reduction in bacterial cell viability incubated for 24 hrs by two fold serial dilution method; type: functional; method in brief: as §1
Candida parapsilosis = assay: Antifungal activity against Candida parapsilosis ATCC 22019 assessed as reduction in fungal cell viability incubated for 24 hrs by two fold serial dilution method; conditions: Lodderomyces parapsilosis, ATCC 22019, 24 h
Staphylococcus aureus [5] = assay: Antibacterial activity against methicillin resistant Staphylococcus aureus N315 assessed as reduction in bacterial cell viability incubated for 24 hrs by two fold serial dilution method; type: functional; conditions: N315, 24 h
Method in brief: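 MIC by two-fold serial dilution following CLSI, with chloromycin and norfloxacin as reference drugs.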

Candida albicans [6] = assay: Antifungal activity against Candida albicans assessed as reduction in fungal cell viability incubated for 24 hrs by two fold serial dilution method; type: functional; method in brief: as §1
Staphylococcus aureus [7] = assay: Antibacterial activity against Staphylococcus aureus ATCC 25923 assessed as reduction in bacterial cell viability incubated for 24 hrs by two fold serial dilution method; type: functional; conditions: ATCC 25923, 24 h; method in brief: as §1
Klebsiella pneumoniae = assay: Antibacterial activity against Klebsiella pneumoniae assessed as reduction in bacterial cell viability incubated for 24 hrs by two fold serial dilution method; type: functional; method in brief: as §1
Staphylococcus aureus [8] = assay: Antibacterial activity against Staphylococcus aureus ATCC 29213 assessed as reduction in bacterial cell viability incubated for 24 hrs by two fold serial dilution method; type: functional; conditions: ATCC 29213, 24 h; method in brief: as §1
Aspergillus fumigatus [9] = assay: Antifungal activity against Aspergillus fumigatus assessed as reduction in fungal cell viability incubated for 24 hrs by two fold serial dilution method; type: functional; method in brief: as §1
Staphylococcus aureus [10] = assay: Antibacterial activity against Staphylococcus aureus assessed as reduction in bacterial cell viability incubated for 24 hrs by two fold serial dilution method; type: functional; method in brief: as §1
Candida albicans [11] = assay: Antifungal activity against Candida albicans ATCC 90023 assessed as reduction in fungal cell viability incubated for 24 hrs by two fold serial dilution method; type: functional; conditions: ATCC 90023, 24 h; method in brief: as §1
Aspergillus fumigatus [12] = assay: Potency index, ratio of MIC of fluconazole to MIC of compound for antifungal activity against Aspergillus fumigatus assessed as reduction in […] incubated for 24 hrs by two fold serial dilution method; type: functional

Row | SMILES | MIC (Candida tropicalis) [µM] | MIC (Enterococcus faecalis) [µM] | MIC (Pseudomonas aeruginosa [1]) [µM] | MIC (Escherichia coli [2]) [µM] | MIC (Escherichia coli [3]) [µM] | MIC (Acinetobacter baumannii) [µM] | MIC (Pseudomonas aeruginosa [4]) [µM] | MIC (Candida parapsilosis) [µM] | MIC (Staphylococcus aureus [5]) [µM] | MIC (Candida albicans [6]) [µM] | MIC (Staphylococcus aureus [7]) [µM] | MIC (Klebsiella pneumoniae) [µM] | MIC (Staphylococcus aureus [8]) [µM] | MIC (Aspergillus fumigatus [9]) [µM] | MIC (Staphylococcus aureus [10]) [µM] | MIC (Candida albicans [11]) [µM] | Ratio (Aspergillus fumigatus [12])
1 | CCn1cc(-c2csc(N)n2)c(=O)c2cc(F)c(N3CCN(C/C(=N/OC)c4ccc(OC)cc4)CC3)cc21 | 232 (≈ 128 µg/mL) | 232 (≈ 128 µg/mL) | 465 (≈ 256 µg/mL) | 232 (≈ 128 µg/mL) | 465 (≈ 256 µg/mL) | 465 (≈ 256 µg/mL) | 465 (≈ 256 µg/mL) | 465 (≈ 256 µg/mL) | 465 (≈ 256 µg/mL) | 232 (≈ 128 µg/mL) | 465 (≈ 256 µg/mL) | 465 (≈ 256 µg/mL) | 465 (≈ 256 µg/mL) | 465 (≈ 256 µg/mL) | 465 (≈ 256 µg/mL) | 465 (≈ 256 µg/mL) | –
2 | CCn1cc(-c2csc(N)n2)c(=O)c2cc(N3CCN(C/C(C)=N/OC)CC3)c(Cl)cc21 | 269 (≈ 128 µg/mL) | 135 (≈ 64.1 µg/mL) | 135 (≈ 64.1 µg/mL) | 269 (≈ 128 µg/mL) | 269 (≈ 128 µg/mL) | 135 (≈ 64.1 µg/mL) | 269 (≈ 128 µg/mL) | 67 (≈ 31.8 µg/mL) | 67 (≈ 31.8 µg/mL) | 539 (≈ 256 µg/mL) | 135 (≈ 64.1 µg/mL) | 135 (≈ 64.1 µg/mL) | 135 (≈ 64.1 µg/mL) | 269 (≈ 128 µg/mL) | 67 (≈ 31.8 µg/mL) | 269 (≈ 128 µg/mL) | –
3 | CCn1cc(-c2csc(N)n2)c(=O)c2cc(F)c(N3CCN(CC(C)=O)CC3)cc21 | 288 (≈ 124 µg/mL) | 288 (≈ 124 µg/mL) | 36 (≈ 15.5 µg/mL) | 288 (≈ 124 µg/mL) | 1150 (≈ 494 µg/mL) | 288 (≈ 124 µg/mL) | 288 (≈ 124 µg/mL) | 288 (≈ 124 µg/mL) | 72 (≈ 30.9 µg/mL) | 575 (≈ 247 µg/mL) | 288 (≈ 124 µg/mL) | 72 (≈ 30.9 µg/mL) | 575 (≈ 247 µg/mL) | 575 (≈ 247 µg/mL) | 144 (≈ 61.9 µg/mL) | 144 (≈ 61.9 µg/mL) | –
4 | CCn1cc(-c2csc(N)n2)c(=O)c2cc(F)c(N3CCN(C/C(C)=N/O)CC3)cc21 | 288 (≈ 128 µg/mL) | 288 (≈ 128 µg/mL) | 144 (≈ 64 µg/mL) | 72 (≈ 32 µg/mL) | 288 (≈ 128 µg/mL) | 288 (≈ 128 µg/mL) | 288 (≈ 128 µg/mL) | 72 (≈ 32 µg/mL) | 72 (≈ 32 µg/mL) | 72 (≈ 32 µg/mL) | 36 (≈ 16 µg/mL) | 72 (≈ 32 µg/mL) | 144 (≈ 64 µg/mL) | 288 (≈ 128 µg/mL) | 72 (≈ 32 µg/mL) | 72 (≈ 32 µg/mL) | –
5 | CCn1cc(-c2csc(N)n2)c(=O)c2cc(F)c(N3CCN(C/C(C)=N/NC(N)=O)CC3)cc21 | 132 (≈ 64.2 µg/mL) | 526 (≈ 256 µg/mL) | 132 (≈ 64.2 µg/mL) | 263 (≈ 128 µg/mL) | 263 (≈ 128 µg/mL) | 263 (≈ 128 µg/mL) | 263 (≈ 128 µg/mL) | 66 (≈ 32.1 µg/mL) | 66 (≈ 32.1 µg/mL) | 526 (≈ 256 µg/mL) | 132 (≈ 64.2 µg/mL) | 526 (≈ 256 µg/mL) | 263 (≈ 128 µg/mL) | 263 (≈ 128 µg/mL) | 263 (≈ 128 µg/mL) | 132 (≈ 64.2 µg/mL) | 3
6 | CCn1cc(-c2csc(N)n2)c(=O)c2cc(F)c(N3CCN(C/C(=N/OC)c4ccc(Cl)cc4Cl)CC3)cc21 | 54 (≈ 31.8 µg/mL) | 434 (≈ 256 µg/mL) | 217 (≈ 128 µg/mL) | 869 (≈ 512 µg/mL) | 109 (≈ 64.3 µg/mL) | 54 (≈ 31.8 µg/mL) | 217 (≈ 128 µg/mL) | 217 (≈ 128 µg/mL) | 434 (≈ 256 µg/mL) | 434 (≈ 256 µg/mL) | 54 (≈ 31.8 µg/mL) | 217 (≈ 128 µg/mL) | 217 (≈ 128 µg/mL) | 434 (≈ 256 µg/mL) | 217 (≈ 128 µg/mL) | 217 (≈ 128 µg/mL) | –
7 | CCO/N=C(\C)CN1CCN(c2cc3c(cc2F)c(=O)c(-c2csc(N)n2)cn3CC)CC1 | 68 (≈ 32.1 µg/mL) | 68 (≈ 32.1 µg/mL) | 135 (≈ 63.8 µg/mL) | 68 (≈ 32.1 µg/mL) | 135 (≈ 63.8 µg/mL) | 135 (≈ 63.8 µg/mL) | 135 (≈ 63.8 µg/mL) | 68 (≈ 32.1 µg/mL) | 135 (≈ 63.8 µg/mL) | 1080 (≈ 512 µg/mL) | 135 (≈ 63.8 µg/mL) | 135 (≈ 63.8 µg/mL) | 68 (≈ 32.1 µg/mL) | 542 (≈ 256 µg/mL) | 34 (≈ 16.1 µg/mL) | 542 (≈ 256 µg/mL) | –
8 | CCn1cc(-c2csc(N)n2)c(=O)c2cc(F)c(N3CCN(C/C(=N/OC)c4ccc(F)cc4)CC3)cc21 | 951 (≈ 512 µg/mL) | 475 (≈ 256 µg/mL) | 951 (≈ 512 µg/mL) | 951 (≈ 512 µg/mL) | 475 (≈ 256 µg/mL) | 951 (≈ 512 µg/mL) | 951 (≈ 512 µg/mL) | 951 (≈ 512 µg/mL) | 238 (≈ 128 µg/mL) | 951 (≈ 512 µg/mL) | 238 (≈ 128 µg/mL) | 951 (≈ 512 µg/mL) | 475 (≈ 256 µg/mL) | 951 (≈ 512 µg/mL) | 475 (≈ 256 µg/mL) | 951 (≈ 512 µg/mL) | –
9 | CCn1cc(-c2csc(N)n2)c(=O)c2cc(N3CCN(C/C(=N/OC)c4ccc(OC)cc4)CC3)c(Cl)cc21 | 226 (≈ 128 µg/mL) | 451 (≈ 256 µg/mL) | 451 (≈ 256 µg/mL) | 451 (≈ 256 µg/mL) | 451 (≈ 256 µg/mL) | 451 (≈ 256 µg/mL) | 451 (≈ 256 µg/mL) | 451 (≈ 256 µg/mL) | 451 (≈ 256 µg/mL) | 451 (≈ 256 µg/mL) | 451 (≈ 256 µg/mL) | 451 (≈ 256 µg/mL) | 451 (≈ 256 µg/mL) | 451 (≈ 256 µg/mL) | 451 (≈ 256 µg/mL) | 226 (≈ 128 µg/mL) | –
